Source: ChEMBL document CHEMBL1781932 (J Med Chem, 2011)
Converted amounts (≈) assume the structure as drawn.

Assays:
Type in all cases: functional
[1] = system: Staphylococcus aureus; experiment: Antimicrobial activity against tetracycline-susceptible Staphylococcus aureus isolate 101 by CLSI dilution method
[2] = system: Staphylococcus aureus; experiment: Antimicrobial activity against methicillin-, tetracycline-resistant Staphylococcus aureus isolate 161 harboring tetM gene by CLSI dilution method
[3] = system: Staphylococcus aureus; experiment: Antimicrobial activity against tetracycline-resistant Staphylococcus aureus isolate 158 harboring tetK gene by CLSI dilution method
[4] = system: Enterococcus faecalis; experiment: Antimicrobial activity against tetracycline-susceptible Enterococcus faecalis isolate 103 by CLSI dilution method
Method in brief: (§1)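 Broth microdilution per CLSI in fresh cation-adjusted Mueller Hinton broth, kept at 4 °C before testing, with defibrinated horse blood added as appropriate. Strains were from ATCC. MIC in µg/mL. Runs were accepted when comparator antibiotics against ATCC quality-control strains fell within recommended ranges.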

[5] = system: Enterococcus faecalis; experiment: Antimicrobial activity against tetracycline-resistant Enterococcus faecalis isolate 159 harboring […] gene by CLSI dilution method
[6] = system: Streptococcus pneumoniae; experiment: Antimicrobial activity against tetracycline-susceptible Streptococcus pneumoniae isolate 106 by CLSI dilution method; method in brief: as §1
[7] = system: Streptococcus pneumoniae; experiment: Antimicrobial activity against tetracycline-resistant Streptococcus pneumoniae isolate 160 harboring tetM gene by CLSI dilution method
[8] = system: Escherichia coli; experiment: Antimicrobial activity against tetracycline-susceptible Escherichia coli isolate 107 by CLSI dilution method; method in brief: as §1
[9] = system: Escherichia coli; experiment: Antimicrobial activity against tetracycline-resistant Escherichia coli isolate 155 harboring tetA gene by CLSI dilution method
[10] = system: Acinetobacter baumannii; experiment: Antimicrobial activity against tetracycline-susceptible Acinetobacter baumannii isolate 110 by CLSI dilution method; method in brief: as §1
[11] = system: Pseudomonas aeruginosa; experiment: Antimicrobial activity against tetracycline-susceptible Pseudomonas aeruginosa isolate 111 by CLSI dilution method; method in brief: as §1
[12] = system: Enterobacter cloacae; experiment: Antimicrobial activity against tetracycline-susceptible Enterobacter cloacae isolate 108 by CLSI dilution method; method in brief: as §1
[13] = system: Klebsiella pneumoniae; experiment: Antimicrobial activity against tetracycline-susceptible Klebsiella pneumoniae isolate 109 by CLSI dilution method; method in brief: as §1
[14] = system: Klebsiella pneumoniae; experiment: Antimicrobial activity against tetracycline-resistant Klebsiella pneumoniae isolate 153 harboring tetA gene by CLSI dilution method

Row | Compound | MIC [1] [µg/mL] | MIC [2] [µg/mL] | MIC [3] [µg/mL] | MIC [4] [µg/mL] | MIC [5] [µg/mL] | MIC [6] [µg/mL] | MIC [7] [µg/mL] | MIC [8] [µg/mL] | MIC [9] [µg/mL] | MIC [10] [µg/mL] | MIC [11] [µg/mL] | MIC [12] [µg/mL] | MIC [13] [µg/mL] | MIC [14] [µg/mL]
1 | CCN(C)Cc1ccc2cc3c(c(O)c2c1)C(=O)C1=C(O)[C@]2(O)C(=O)C(C(N)=O)=C(O)[C@@H](N(C)C)[C@@H]2C[C@@H]1C3 | 0.25 (≈ 0.467 µM) | 2 (≈ 3.73 µM) | 0.5 (≈ 0.934 µM) | 0.5 (≈ 0.934 µM) | 4 (≈ 7.47 µM) | 0.125 (≈ 0.233 µM) | 0.25 (≈ 0.467 µM) | 2 (≈ 3.73 µM) | 16 (≈ 29.9 µM) | 2 (≈ 3.73 µM) | > 32 | 4 (≈ 7.47 µM) | 8 (≈ 14.9 µM) | 32 (≈ 59.7 µM)
2 | CN(C)[C@@H]1C(O)=C(C(N)=O)C(=O)[C@@]2(O)C(O)=C3C(=O)c4c(c(F)c5ccc(CN6CCCC6)cc5c4O)C[C@H]3C[C@@H]12 | 0.25 (≈ 0.442 µM) | 1 (≈ 1.77 µM) | 0.125 (≈ 0.221 µM) | 0.125 (≈ 0.221 µM) | 1 (≈ 1.77 µM) | 0.0313 (≈ 0.0553 µM) | 0.0313 (≈ 0.0553 µM) | 1 (≈ 1.77 µM) | 4 (≈ 7.07 µM) | 0.25 (≈ 0.442 µM) | 32 (≈ 56.6 µM) | 4 (≈ 7.07 µM) | 2 (≈ 3.54 µM) | 4 (≈ 7.07 µM)
3 | CN(C)c1c2c(c(O)c3cc(CN4CCC4)ccc13)C(=O)C1=C(O)[C@]3(O)C(=O)C(C(N)=O)=C(O)[C@@H](N(C)C)[C@@H]3C[C@@H]1C2 | 1 (≈ 1.73 µM) | 2 (≈ 3.47 µM) | 0.0625 (≈ 0.108 µM) | 0.125 (≈ 0.217 µM) | 2 (≈ 3.47 µM) | < 0.0156 | 0.125 (≈ 0.217 µM) | 2 (≈ 3.47 µM) |  | 1 (≈ 1.73 µM) | 32 (≈ 55.5 µM) | 8 (≈ 13.9 µM) | 4 (≈ 6.94 µM) | 16 (≈ 27.7 µM)
4 | CN(C)[C@@H]1C(O)=C(C(N)=O)C(=O)[C@@]2(O)C(O)=C3C(=O)c4c(cc5ccc(CN6CCCCC6)cc5c4O)C[C@H]3C[C@@H]12 | 0.5 (≈ 0.89 µM) | 2 (≈ 3.56 µM) | 0.5 (≈ 0.89 µM) | 0.5 (≈ 0.89 µM) | 2 (≈ 3.56 µM) | 0.125 (≈ 0.223 µM) | 0.25 (≈ 0.445 µM) | 2 (≈ 3.56 µM) |  | 1 (≈ 1.78 µM) | > 32 | 8 (≈ 14.2 µM) | 8 (≈ 14.2 µM) | 8 (≈ 14.2 µM)
5 | CNCc1ccc2c(N(C)C)c3c(c(O)c2c1)C(=O)C1=C(O)[C@]2(O)C(=O)C(C(N)=O)=C(O)[C@@H](N(C)C)[C@@H]2C[C@@H]1C3 | 0.25 (≈ 0.454 µM) | 2 (≈ 3.63 µM) | 0.5 (≈ 0.908 µM) | 0.5 (≈ 0.908 µM) | 4 (≈ 7.26 µM) | 0.125 (≈ 0.227 µM) | 0.5 (≈ 0.908 µM) | 2 (≈ 3.63 µM) | 32 (≈ 58.1 µM) | 2 (≈ 3.63 µM) | > 32 | 8 (≈ 14.5 µM) | 4 (≈ 7.26 µM) | 32 (≈ 58.1 µM)
6 | CN(C)[C@@H]1C(O)=C(C(N)=O)C(=O)[C@@]2(O)C(O)=C3C(=O)c4c(cc5ccc(F)cc5c4O)C[C@H]3C[C@@H]12 | 0.5 (≈ 1.04 µM) | 0.5 (≈ 1.04 µM) | 0.25 (≈ 0.518 µM) | 0.25 (≈ 0.518 µM) | 0.5 (≈ 1.04 µM) | 2 (≈ 4.15 µM) | 8 (≈ 16.6 µM) | 16 (≈ 33.2 µM) | > 32 | 4 (≈ 8.29 µM) | > 32 | > 32 | > 32 | > 32
7 | COC1CN(Cc2ccc3cc4c(c(O)c3c2)C(=O)C2=C(O)[C@]3(O)C(=O)C(C(N)=O)=C(O)[C@@H](N(C)C)[C@@H]3C[C@@H]2C4)C1 | 1 (≈ 1.77 µM) | 4 (≈ 7.1 µM) | 0.5 (≈ 0.887 µM) | 1 (≈ 1.77 µM) | 8 (≈ 14.2 µM) | 0.0625 (≈ 0.111 µM) | 0.5 (≈ 0.887 µM) | 2 (≈ 3.55 µM) | 16 (≈ 28.4 µM) | 2 (≈ 3.55 µM) | > 32 | 8 (≈ 14.2 µM) | 4 (≈ 7.1 µM) | 16 (≈ 28.4 µM)
